These results are taken from ChEMBL document CHEMBL1955747, “Maximizing lipophilic efficiency: the use of Free-Wilson analysis in the design of inhibitors of acetyl-CoA carboxylase” (J Med Chem, 2012).

pIC50: −log10 of the molar value. In brackets after ≈: the same amount, converted by molar mass.

System in the first data set: not listed separately
In words: Permeability across dog RRCK cells. The conditions noted are these: MDCK, read-out: permeability. The class given is ADME, cell-based, Canis lupus familiaris, MDCKII-LE.
For `CC(C)(C)n1cc2c(n1)C(=O)CC1(CCN(C(=O)c3ccc4nc[nH]c4c3)CC1)O2`, the Papp was found to be 10.9 ×10⁻⁶ cm/s.

The target of another data set is Acetyl-CoA carboxylase 1 (Rattus norvegicus, UniProt P11497). In words: Inhibition of rat liver Acetyl-CoA carboxylase 1 using acetyl-CoA as substrate preincubated for 10 mins prior substrate addition measured after 20 mins by luminescence counting.
Conditions: not given
In outline:
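Each IC50 comes from single-point inhibition data run in triplicate. The reported value is the arithmetic mean of at least three independent replicates ± SEM.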
A word on the pIC50: it is the negative decadic logarithm of the IC50, by convention in mol/L. Read a high pIC50 as a small IC50. Compound `Cc1cc(C(=O)N2CCC3(CC2)CC(=O)c2nn(C4CCCCC4)cc2O3)cc2cn[nH]c12` showed a pIC50 of 7.34.
On the same count and under the same terms, the value for `Cn1ncc2ccc(C(=O)N3CCC4(CC3)CC(=O)c3nn(C(C)(C)C)cc3O4)cc21` was 7.89; that for `CC(C)(C)n1cc2c(n1)C(=O)CC1(CCN(C(=O)c3ccc4nc[nH]c4c3)CC1)O2` was 7.77; that for `Cc1cc(C(=O)N2CCC3(CC2)CC(=O)c2nn(C)cc2O3)cc2cn[nH]c12` was 6.43.
The same measure, in the same setting: the value for `Cc1cc(C(=O)N2CCC3(CC2)CC(=O)c2nn(C)c(C)c2O3)cc2cn[nH]c12` was 6.55; that for `CCn1cc2c(n1)C(=O)CC1(CCN(C(=O)c3cc(C)c4[nH]ncc4c3)CC1)O2` was 7.21.
On the same count and under the same terms, for `Cc1cc(C(=O)N2CCC3(CC2)CC(=O)c2nn(Cc4ccccc4)cc2O3)cc2cn[nH]c12` the value was 6.59; for `Cc1cc(C(=O)N2CCC3(CC2)CC(=O)c2nn(C(C)(C)C)cc2O3)cc2cn[nH]c12`, 8.15; for `CCn1nc2c(c1C)OC1(CCN(C(=O)c3ccc4[nH]nc(C)c4c3)CC1)CC2=O`, 7.54.
`CCn1nc2c(c1C)OC1(CCN(C(=O)c3cc(C)c4[nH]nc(C)c4c3)CC1)CC2=O` showed a pIC50 of 7.92. Against the preceding compound, the pIC50 is 0.38 log units higher.
Same read-out and setting: the value for `CCc1n[nH]c2ccc(C(=O)N3CCC4(CC3)CC(=O)c3nn(CC)c(C)c3O4)cc12` was 7.44; that for `CCc1cc(C(=O)N2CCC3(CC2)CC(=O)c2nn(CC)c(C)c2O3)cc2cn[nH]c12` was 7.51.
For `CCOc1cc(C(=O)N2CCC3(CC2)CC(=O)c2nn(CC)c(C)c2O3)cc2c(C)n[nH]c12`, the pIC50 is 7.94.
In the case of `CCn1nc2c(c1C)OC1(CCN(C(=O)c3ccc4[nH]ncc4c3)CC1)CC2=O`, the pIC50 is 7.00. Compared with the last compound, the pIC50 is 0.94 log units lower.
On the same count and under the same terms, the value for `CCn1nc2c(c1C)OC1(CCN(C(=O)c3cc(C)c4nc[nH]c4c3)CC1)CC2=O` was 7.31.
Same read-out and setting: for `CCn1nc2c(c1C)OC1(CCN(C(=O)c3cc(C)c4nc(C)[nH]c4c3)CC1)CC2=O` the value was 7.47.
As to `Cc1n[nH]c2c(C)cc(C(=O)N3CCC4(CC3)CC(=O)c3nn(C(C)C)cc3O4)cc12`, the pIC50 was 7.92. Against the preceding compound, the pIC50 is 0.45 log units higher.
Same read-out and setting: for `Cc1cc(C(=O)N2CCC3(CC2)CC(=O)c2nn(C(C)(C)C)cc2O3)cc2[nH]cnc12` the value was 8.02.

The subject of the next data set is Rattus norvegicus. Put plainly: Antidiabetic activity in po dosed Sprague-Dawley rat assessed as inhibition of malonyl-CoA production in quadriceps after 2 hrs by LC-MS analysis. The class given is functional.
Conditions: not given
Broadly, the ED50 is the dose at which the effect has come halfway, by size or by number of responders. Consider `CC(C)(C)n1cc2c(n1)C(=O)CC1(CCN(C(=O)c3ccc4nc[nH]c4c3)CC1)O2`, for which the median effective dose (ED50) stood at 2.6 mg/kg.

A further data set deals with Acetyl-CoA carboxylase 2 (Homo sapiens, UniProt O00763). In words: Inhibition of human Acetyl-CoA carboxylase 2 expressed in CHO cells after 1 hr by fluorescence assay. The class given is cell-based.
Chain of Acetyl-CoA carboxylase 2 (O00763 whole entry): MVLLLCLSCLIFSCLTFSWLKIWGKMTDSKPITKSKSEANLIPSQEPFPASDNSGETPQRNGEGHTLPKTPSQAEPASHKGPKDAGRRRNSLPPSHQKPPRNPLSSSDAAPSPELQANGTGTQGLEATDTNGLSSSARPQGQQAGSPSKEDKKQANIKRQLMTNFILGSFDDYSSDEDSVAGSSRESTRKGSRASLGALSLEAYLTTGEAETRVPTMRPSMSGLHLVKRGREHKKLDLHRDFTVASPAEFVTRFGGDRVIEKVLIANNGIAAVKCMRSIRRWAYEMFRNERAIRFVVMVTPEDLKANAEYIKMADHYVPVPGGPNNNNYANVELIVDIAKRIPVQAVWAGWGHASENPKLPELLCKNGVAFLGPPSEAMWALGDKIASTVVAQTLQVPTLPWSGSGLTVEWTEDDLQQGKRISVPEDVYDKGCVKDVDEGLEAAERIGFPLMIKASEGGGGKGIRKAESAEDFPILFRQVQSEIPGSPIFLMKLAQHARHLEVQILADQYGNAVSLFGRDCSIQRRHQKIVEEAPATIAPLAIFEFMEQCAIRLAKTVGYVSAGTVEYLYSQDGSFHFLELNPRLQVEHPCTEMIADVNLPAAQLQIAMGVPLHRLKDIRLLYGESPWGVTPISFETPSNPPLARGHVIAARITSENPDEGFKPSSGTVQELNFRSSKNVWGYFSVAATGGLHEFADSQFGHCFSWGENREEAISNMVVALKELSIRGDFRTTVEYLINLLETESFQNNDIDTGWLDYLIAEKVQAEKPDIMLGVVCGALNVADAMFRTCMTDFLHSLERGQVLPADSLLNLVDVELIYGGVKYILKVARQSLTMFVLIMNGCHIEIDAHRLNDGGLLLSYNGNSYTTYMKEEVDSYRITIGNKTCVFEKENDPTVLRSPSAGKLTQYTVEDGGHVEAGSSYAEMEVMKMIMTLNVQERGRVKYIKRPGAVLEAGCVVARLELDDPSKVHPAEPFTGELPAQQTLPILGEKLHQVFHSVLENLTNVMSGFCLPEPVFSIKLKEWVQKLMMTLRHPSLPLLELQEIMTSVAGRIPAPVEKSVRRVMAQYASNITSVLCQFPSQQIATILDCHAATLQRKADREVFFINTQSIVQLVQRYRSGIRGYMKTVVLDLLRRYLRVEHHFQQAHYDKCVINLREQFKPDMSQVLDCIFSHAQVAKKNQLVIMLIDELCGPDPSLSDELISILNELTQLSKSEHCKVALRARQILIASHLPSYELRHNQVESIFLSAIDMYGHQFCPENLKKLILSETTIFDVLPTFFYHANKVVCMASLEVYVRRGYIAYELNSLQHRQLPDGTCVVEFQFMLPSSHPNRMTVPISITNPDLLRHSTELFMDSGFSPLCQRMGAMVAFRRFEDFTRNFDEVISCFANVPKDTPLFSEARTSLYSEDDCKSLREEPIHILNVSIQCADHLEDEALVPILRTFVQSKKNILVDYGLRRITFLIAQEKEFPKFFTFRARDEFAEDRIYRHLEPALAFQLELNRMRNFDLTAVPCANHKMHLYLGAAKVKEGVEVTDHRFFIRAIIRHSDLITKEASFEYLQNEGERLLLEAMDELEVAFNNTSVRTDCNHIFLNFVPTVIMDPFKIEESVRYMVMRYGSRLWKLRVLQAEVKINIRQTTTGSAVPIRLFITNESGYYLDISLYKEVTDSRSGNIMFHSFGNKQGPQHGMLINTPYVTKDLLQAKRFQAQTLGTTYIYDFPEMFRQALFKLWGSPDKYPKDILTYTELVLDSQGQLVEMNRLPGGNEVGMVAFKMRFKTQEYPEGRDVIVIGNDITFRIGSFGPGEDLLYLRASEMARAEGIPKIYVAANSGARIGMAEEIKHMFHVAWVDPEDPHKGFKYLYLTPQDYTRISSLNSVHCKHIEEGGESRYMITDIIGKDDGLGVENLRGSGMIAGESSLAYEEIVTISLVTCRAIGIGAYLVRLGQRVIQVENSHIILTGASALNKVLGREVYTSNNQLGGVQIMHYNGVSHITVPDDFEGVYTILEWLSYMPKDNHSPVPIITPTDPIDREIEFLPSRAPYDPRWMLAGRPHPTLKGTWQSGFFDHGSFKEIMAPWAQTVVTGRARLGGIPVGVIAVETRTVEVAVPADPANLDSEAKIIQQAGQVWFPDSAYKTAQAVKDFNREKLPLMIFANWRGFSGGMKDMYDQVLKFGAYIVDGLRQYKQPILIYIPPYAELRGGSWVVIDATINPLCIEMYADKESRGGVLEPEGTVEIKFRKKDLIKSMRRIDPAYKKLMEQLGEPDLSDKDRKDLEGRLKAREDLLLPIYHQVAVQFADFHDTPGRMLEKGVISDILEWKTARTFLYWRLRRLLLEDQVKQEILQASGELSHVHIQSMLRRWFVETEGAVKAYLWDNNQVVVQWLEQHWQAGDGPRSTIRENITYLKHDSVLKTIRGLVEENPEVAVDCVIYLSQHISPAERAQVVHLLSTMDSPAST
Conditions: not given
`Cc1cc(C(=O)N2CCC3(CC2)CC(=O)c2nn(C4CCCCC4)cc2O3)cc2cn[nH]c12` gave a pIC50 of 7.20.
Same read-out and setting: the value for `Cn1ncc2ccc(C(=O)N3CCC4(CC3)CC(=O)c3nn(C(C)(C)C)cc3O4)cc21` was 7.68; that for `Cc1cc(C(=O)N2CCC3(CC2)CC(=O)c2nn(C)cc2O3)cc2cn[nH]c12` was 6.19; that for `Cc1cc(C(=O)N2CCC3(CC2)CC(=O)c2nn(C)c(C)c2O3)cc2cn[nH]c12` was 6.33.
On the same count and under the same terms, the value for `CCn1cc2c(n1)C(=O)CC1(CCN(C(=O)c3cc(C)c4[nH]ncc4c3)CC1)O2` was 7.20; that for `CCn1nc2c(c1C)OC1(CCN(C(=O)c3cc(C)c4[nH]ncc4c3)CC1)CC2=O` was 7.43; that for `CCCn1cc2c(n1)C(=O)CC1(CCN(C(=O)c3cc(C)c4[nH]ncc4c3)CC1)O2` was 7.35.
Still for that read-out and setting: for `Cc1cc(C(=O)N2CCC3(CC2)CC(=O)c2nn(C(C)C)cc2O3)cc2cn[nH]c12` the value was 7.64; for `Cc1cc(C(=O)N2CCC3(CC2)CC(=O)c2nn(C4CCC4)cc2O3)cc2cn[nH]c12`, 7.85.
The compound `Cc1cc(C(=O)N2CCC3(CC2)CC(=O)c2nn(C4CCCC4)cc2O3)cc2cn[nH]c12` gave a negative logarithm of the IC50 (pIC50) of 8.03.
Still for that read-out and setting: the value for `Cc1cc(C(=O)N2CCC3(CC2)CC(=O)c2nn(C(C)(C)C)cc2O3)cc2cn[nH]c12` was 8.16; that for `CCn1nc2c(c1C)OC1(CCN(C(=O)c3ccc4[nH]nc(C)c4c3)CC1)CC2=O` was 7.38.
The same measure, in the same setting: for `CCn1nc2c(c1C)OC1(CCN(C(=O)c3cc(C)c4[nH]nc(C)c4c3)CC1)CC2=O` the value was 7.89; for `CCc1cc(C(=O)N2CCC3(CC2)CC(=O)c2nn(CC)c(C)c2O3)cc2cn[nH]c12`, 7.43; for `CCn1nc2c(c1C)OC1(CCN(C(=O)c3ccc4[nH]ncc4c3)CC1)CC2=O`, 7.04.
The same measure, in the same setting: the value for `CCn1nc2c(c1C)OC1(CCN(C(=O)c3cc(C)c4nc[nH]c4c3)CC1)CC2=O` was 7.10; that for `CCn1nc2c(c1C)OC1(CCN(C(=O)c3cc(C)c4nc(C)[nH]c4c3)CC1)CC2=O` was 7.25.
The compound `Cc1n[nH]c2c(C)cc(C(=O)N3CCC4(CC3)CC(=O)c3nn(C(C)C)cc3O4)cc12` had a negative logarithm of the IC50 (pIC50) of 7.85.
Still for that read-out and setting: for `Cc1cc(C(=O)N2CCC3(CC2)CC(=O)c2nn(C(C)(C)C)cc2O3)cc2[nH]cnc12` the value was 8.13; for `Cc1nc2c(C)cc(C(=O)N3CCC4(CC3)CC(=O)c3nn(C(C)(C)C)cc3O4)cc2[nH]1`, 8.18.

Another data set relates to Rattus norvegicus. Put plainly: Volume of distribution at steady state in po dosed Sprague-Dawley rat. Format: ADME, organism-based. The conditions noted are these: in vivo.
`CC(C)(C)n1cc2c(n1)C(=O)CC1(CCN(C(=O)c3ccc4nc[nH]c4c3)CC1)O2` displayed a Vdss of 2.3 L/kg.

The test system of a further data set is Rattus norvegicus. In words: Antidiabetic activity in Sprague-Dawley rat assessed as inhibition of malonyl-CoA production in quadriceps at 50 mg/kg, po after 2 hrs by LC-MS analysis. Format: functional.
Conditions: not given
With `CC(C)(C)n1cc2c(n1)C(=O)CC1(CCN(C(=O)c3ccc4nc[nH]c4c3)CC1)O2`, the Imax amounted to 75%.

System in the next data set: not listed separately
Put plainly: Oral bioavailability in Sprague-Dawley rat. Format: ADME, organism-based. The conditions noted are these: in vivo.
As usually defined, the bioavailability is the share of a dose that reaches the circulation, judged against a reference dose that is usually intravenous. Low values mean little systemic uptake, high ones much systemic uptake. In turn, `CC(C)(C)n1cc2c(n1)C(=O)CC1(CCN(C(=O)c3ccc4nc[nH]c4c3)CC1)O2` had a bioavailability of 50%.

System in the next data set: not listed separately
Put plainly: Fraction unbound in Sprague-Dawley rat plasma.
Conditions: not given
Format: ADME, cell-free.
The term fraction unbound denotes free concentration divided by total concentration. Higher therefore signals weak binding. In the case of `CC(C)(C)n1cc2c(n1)C(=O)CC1(CCN(C(=O)c3ccc4nc[nH]c4c3)CC1)O2`, the fraction unbound was determined as 0.55.

The subject of the next data set is Rattus norvegicus. Put plainly: Antidiabetic activity in Sprague-Dawley rat assessed as inhibition of malonyl-CoA production in liver at 50 mg/kg, po after 2 hrs by LC-MS analysis. Format: functional.
Conditions: not given
Regarding `CC(C)(C)n1cc2c(n1)C(=O)CC1(CCN(C(=O)c3ccc4nc[nH]c4c3)CC1)O2`, the Imax came to 78%.

System in a further data set: not listed separately
Put plainly: Aqueous solubility at pH 6.5. The class given is physicochemical. The conditions noted are these: buffer.
One may read the solubility as how much of the substance goes into solution per volume. Low readings indicate little dissolved substance, high ones much dissolved substance. `CC(C)(C)n1cc2c(n1)C(=O)CC1(CCN(C(=O)c3ccc4nc[nH]c4c3)CC1)O2` yielded a solubility of 300 µM (≈ 122 µg/mL).

The subject of another data set is Rattus norvegicus. In words: Antidiabetic activity in po dosed Sprague-Dawley rat assessed as inhibition of malonyl-CoA production in liver after 2 hrs by LC-MS analysis. Format: functional.
Conditions: not given
For `CC(C)(C)n1cc2c(n1)C(=O)CC1(CCN(C(=O)c3ccc4nc[nH]c4c3)CC1)O2`, the ED50 turned out to be 1.6 mg/kg.

System in the next data set: not listed separately
In words: Plasma clearance in po dosed Sprague-Dawley rat. Format: ADME, organism-based.
Conditions: not given
As a reminder, the CL/F is clearance divided by bioavailability, as obtained after extravascular dosing. As to `CC(C)(C)n1cc2c(n1)C(=O)CC1(CCN(C(=O)c3ccc4nc[nH]c4c3)CC1)O2`, the apparent clearance CL/F was determined as 26 mL/min/kg.

System in the next data set: not listed separately
In words: Intrinsic clearance in human liver microsomes. Format: ADME, Microsome. The note with it: read-out: CLH. On the technique in general: Microsomes from liver hold many membrane-bound enzymes, among them those of drug oxidation.
`Cc1cc2c(cc1C)C(=O)CC1(CCN(C(=O)c3cc(C)c4[nH]ncc4c3)CC1)O2`: the CLint scaled came out at 68 mL/min/kg.
Take `Cn1ncc2ccc(C(=O)N3CCC4(CC3)CC(=O)c3nn(C(C)(C)C)cc3O4)cc21`: the CLint scaled was 13.1 mL/min/kg.
For `CC(C)(C)n1cc2c(n1)C(=O)CC1(CCN(C(=O)c3ccc4nc[nH]c4c3)CC1)O2`, the CLint scaled is under 8 mL/min/kg.
On the same count and under the same terms, the value for `Cc1n[nH]c2c(C)cc(C(=O)N3CCC4(CC3)CC(=O)c3nn(C(C)C)cc3O4)cc12` was under 8 mL/min/kg; that for `Cc1n[nH]c2c(C)cc(C(=O)N3CCC4(CC3)CC(=O)c3nn(C5CCOC5)c(C)c3O4)cc12` (configuration not stated) was 23.1 mL/min/kg.
The same measure, in the same setting: the value for `Cc1cc(C(=O)N2CCC3(CC2)CC(=O)c2nn(C(C)(C)C)cc2O3)cc2[nH]cnc12` was 12.4 mL/min/kg; that for `Cc1nc2c(C)cc(C(=O)N3CCC4(CC3)CC(=O)c3nn(C(C)(C)C)cc3O4)cc2[nH]1` was 15.1 mL/min/kg.

System in another data set: not listed separately
In words: Aqueous solubility at pH 7.4. The class given is physicochemical. The note with it: buffer.
In turn, `Cc1cc2c(cc1C)C(=O)CC1(CCN(C(=O)c3cc(C)c4[nH]ncc4c3)CC1)O2` showed a solubility of 19 µM (≈ 7.67 µg/mL).

System in another data set: not listed separately
In words: Half life in po dosed Sprague-Dawley rat. Format: ADME, organism-based. The note with it: in vivo.
As a reminder, the half-life is how long it takes for the measured level to halve. As to `CC(C)(C)n1cc2c(n1)C(=O)CC1(CCN(C(=O)c3ccc4nc[nH]c4c3)CC1)O2`, the half-life is 252 min.
